Screening data: PubChem BioAssay, several laboratories
An excerpt weighted towards active compounds, which were near 29% of everything screened.
CYP2C19 inhib: blockers of cytochrome P450 2C19 activity – biochemical, luminescence, ADME assay, primary screen. P33261. AID 778, 2007. actives 21% (n = 96,000). CYP2C19 Supersomes, luciferin-H EGE luminescence, 30 min. inhibition, % at 5 µM;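 active means CYP2C19 inhibition above a set limit at 5 µM in the primary screen, cut at about 50% in these data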;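 further: plate controls were negative control wells for no effect and 2.5 mM tranylcypromine positive control for full effect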
CYP2C9 act: human CYP2C9 activators, primary screen, biochemical, luminescence; Cytochrome P450 2C9 (Homo sapiens), P11712; recombinant CYP2C9, luciferin-H conversion; active compounds read high; factor 1 = untreated enzyme, 0 = blocked; activation factor at 5 µM; actives 1.4% (n = 96,000); AID 1024, 2008;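 active means activation factor of 2 or more for CYP2C9 at a 5 µM dose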;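 further: 0 = sulfaphenazole-blocked wells and 1 = vehicle-only wells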
Target sequence (P11712 whole entry, looked up): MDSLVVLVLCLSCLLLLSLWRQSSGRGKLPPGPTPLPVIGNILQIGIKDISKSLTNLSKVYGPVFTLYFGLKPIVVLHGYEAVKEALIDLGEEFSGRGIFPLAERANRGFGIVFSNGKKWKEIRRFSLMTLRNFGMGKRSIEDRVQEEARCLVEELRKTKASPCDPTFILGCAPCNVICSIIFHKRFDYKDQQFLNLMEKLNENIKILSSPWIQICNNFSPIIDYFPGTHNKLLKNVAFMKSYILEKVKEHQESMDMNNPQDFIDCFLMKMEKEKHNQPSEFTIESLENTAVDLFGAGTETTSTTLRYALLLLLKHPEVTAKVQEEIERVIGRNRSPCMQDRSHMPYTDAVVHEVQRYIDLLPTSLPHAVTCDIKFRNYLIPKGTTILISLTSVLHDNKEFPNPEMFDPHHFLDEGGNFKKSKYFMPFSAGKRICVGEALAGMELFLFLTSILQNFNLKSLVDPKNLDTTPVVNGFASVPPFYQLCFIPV
CYP2C19 act: human CYP2C19 activators, primary screen, biochemical, luminescence. 96,000 tested, under 10 active. activation factor at 5 µM. recombinant CYP2C19, luciferin-H EGE luminescence; active compounds read high; 0 = fully inhibited enzyme, 1 = untreated enzyme. AID 1025, 2008;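 active means activation factor of at least 2 at 5 µM in the primary screen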;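 further: 0 = wells with 2.5 mM tranylcypromine and 1 = vehicle-only wells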
Ecoli WT expand: growth inhibitors of wild-type E. coli, primary screen, strain BW25113, expanded library, OD600. growth inhibition, % at 100 µM. OD600 absorbance. AID 710, 2007. actives 0.15% (n = 98,000);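 active means growth inhibition above about 50% at one test dose, limit read from the data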;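 further: growth measured after 20 h incubation at 37 °C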
CYP2C9 inh: blockers of cytochrome P450 2C9 activity – biochemical, luminescence, ADME assay, primary screen | P11712 | CYP2C9 Supersomes, luciferin-H conversion | inhibition, % at 5 µM | actives 20% (n = 96,000) | AID 777, 2007;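 active means blocking of liver enzyme CYP2C9 beyond about 50% at 5 µM, limit read from the data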
Ecoli tolC: growth inhibitors of E. coli tolC mutant, primary screen, strain BW25113 ΔtolC::kan, 384-well; growth inhibition, % at 10 µM (by protocol); actives 2.2% (n = 65,000); AID 573, 2007; OD615;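 active means growth inhibition at or above a cutoff equal to the mean over every tested compound plus 3 SD, cut at about 60% in these data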;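 further: growth measured after 20 h incubation at 37 °C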
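System: E. coli ΔtolC::kan strain BW25113; Buffer or medium: LB broth supplemented with 50 µg/mL kanamycin; Compound: 10 µM final, single dose; Incubation: bacterial growth with compound for 20 h at 37 °C; Signal: A615 absorbance measurement; Evaluation: growth inhibition in percent.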
* = called active by the depositor; . = no result shown.

SMILES | CYP2C19 inhib | CYP2C9 act | CYP2C19 act | Ecoli WT expand | CYP2C9 inh | Ecoli tolC
CCOc1ccc(OCc2ccc(C(=O)N3CCc4ccccc4C3)o2)cc1 | 50.9* | 0.7 | 0.5 | 24.0 | 30.6 | .
O=C1CC(SCc2nc3ccccc3[nH]2)C(=O)N1c1ccc(Cl)cc1 (stereo not drawn) | 31.8 | 0.8 | 0.7 | -11.0 | 24.6 | .
CC(=O)Nc1ccc2nc(SCC(=O)O)sc2c1 | -16.5 | 1.1 | 1.2 | -8.0 | -11.7 | -14.3
CCOC(=O)c1ccc(NC(=O)CCc2nc(-c3ccc(C)cc3)no2)cc1 | 70.1* | 0.1 | 0.3 | -11.0 | 94.2* | 29.5
N#Cc1nc(Cc2cccc3ccccc23)oc1NCc1ccc(F)cc1 | 51.5* | 0.1 | 0.5 | 4.0 | 89.9* | 71.5*
O=C(CNC(=S)NC(=O)c1ccco1)c1ccccc1 | 5.5 | 1.4 | 0.9 | -3.0 | -35.5 | .
COc1cccc(NC(=O)Cc2nnc(SCC(=O)c3ccccc3)n2C)c1 | . | . | . | -13.0 | . | -6.2
C/C(CC(=O)Nc1ccccn1)=N\NC(=O)Cc1cccc2ccccc12 | 27.5 | 0.5 | 0.7 | 5.0 | 45.4 | .
COc1ccc(NCc2nnc(SCC(=O)c3ccc(OC)cc3)o2)cc1 | 22.4 | 2* | 0.8 | 0.0 | -100.9 | .
COc1cccc(-c2nnc(SCC(=O)N3CC(C)CC(C)C3)o2)c1 (stereo not drawn) | 64.6* | 1.2 | 0.4 | 1.0 | -17.2 | 20.4
O=C(Cn1c(=O)oc2cc(S(=O)(=O)N3CCc4ccccc43)ccc21)N1CCCCC1 | 14.6 | 0.7 | 0.9 | -4.0 | 30.2 | 23.6
O=C(NCC(c1cccnc1)N1CCN(c2ccccc2F)CC1)c1cccc(Cl)c1 (stereo not drawn) | 91.0* | 0.1 | 0.1 | -6.0 | 94.7* | 7.8
CCCn1nnc(NC(=O)c2cc3ccccc3o2)n1 | 9.8 | 0.9 | 0.9 | 12.0 | 14.4 | -9.3
Cc1ccc(CNC(=O)CCCn2c(=O)c3ccccc3n(CC(=O)NCc3ccco3)c2=O)cc1 | . | . | . | -5.0 | . | -0.3
c1cc(-c2nc3cc(Cc4ccc5oc(-c6ccncc6)nc5c4)ccc3o2)ccn1 | 11.2 | 0.5 | 0.9 | . | 51.1* | -13.5
O=C(N1CCN=C1SCc1cccnc1)C12CC3CC(CC(C3)C1)C2 | 82.7* | 0.9 | 0.2 | -2.0 | 8.7 | 2.5
Cc1cccc(N(CC(=O)NCCC2=CCCCC2)S(C)(=O)=O)c1C | 55.6* | 0 | 0.4 | -8.0 | 95.1* | .
CC(C)CNS(=O)(=O)c1ccc(CCC(=O)NCc2ccco2)cc1 | . | . | . | -4.0 | . | -9.3
COc1ccc(OC)c(NC(=O)Cn2cc(C(=O)c3ccco3)c3ccccc32)c1 | 95.8* | 0 | 0 | -9.0 | 97.6* | 35.9
CC(C)CN(CC(C)C)C1=N/C(=C\c2ccco2)C(=O)N1c1ccccc1 | 9.2 | 1 | 0.9 | -7.0 | 1.8 | .
COC(=O)c1ccccc1NC(=O)CC#N | 0.6 | 1.1 | 1 | 5.0 | -9.8 | -1.9
CS(=O)(=O)N1CCN(c2ccccc2NC(=O)Cc2ccccc2)CC1 | 62.5* | 0.5 | 0.4 | 3.0 | 49.6 | 1.6
Cc1ccc(Nc2nc(=O)c3cccnc3s2)cc1 | 93.9* | 0.2 | 0.1 | -4.0 | 81.6* | -17.9
O=C1NC(Cc2c[nH]c3ccccc23)C(=O)N1CCOc1ccccc1 (stereo not drawn) | 81.9* | 0.4 | 0.2 | 1.0 | 57.1* | 3.0
Clc1ccc2c(NNc3ccccc3Cl)ccnc2c1 | 25.0 | 0.4 | 0.8 | -9.0 | 59.6* | .
SMILES | CYP2C19 inhib | CYP2C9 act | CYP2C19 act | Ecoli WT expand | CYP2C9 inh | Ecoli tolC
CCCN1CCCc2cc(CN(CCCN3CCOCC3)C(=O)Nc3ccc(OCC)cc3)ccc21 | 9.2 | 0.9 | 0.9 | -10.0 | 8.0 | .
Cn1cnnc1SCC(=O)Nc1ccc2nc(SCc3ccccc3F)sc2c1 | 47.0 | 0.4 | 0.5 | -8.0 | 60.0* | .
Cc1cccc(N2CCN(C(=O)C3CCCN(S(=O)(=O)c4c(C)noc4C)C3)CC2)c1C (stereo not drawn) | . | . | . | . | . | 2.7
CCCCCC/C(=N/O)c1ccccn1 | 19.7 | 0.7 | 0.8 | 37.0 | 28.1 | 100.0*
CCn1c(=O)c(C2=NS(=O)(=O)c3ccccc3N2)c(O)c2ccccc21 | -19.3 | 0.4 | 1.2 | . | 60.6* | 13.1
CCCCCOC(=O)C1=C(C)Nc2ncnn2C1c1cccs1 (stereo not drawn) | 78.3* | 0.6 | 0.2 | 3.0 | 38.9 | .
COc1ccc(S(=O)(=O)NNC(=O)c2csc(-n3nc(C)cc3C(F)(F)F)n2)cc1 | 16.3 | 0.5 | 0.8 | -1.0 | 48.9 | .
Clc1cccc(CSc2nnc(-c3cccnc3)n2Cc2ccco2)c1 | 81.3* | 0.4 | 0.2 | 12.0 | 64.9* | .
CC1(C)CCN(Cc2ccccc2)C1CC#N (stereo not drawn) | 59.7* | 1.1 | 0.4 | 5.0 | -5.3 | 7.7
CCN(CC(=O)NCc1ccccn1)S(=O)(=O)c1ccc(Cl)cc1 | 40.3 | 0.9 | 0.6 | 6.0 | 5.4 | -12.8
O=C(Cc1ccc(Cl)cc1)NCCCn1ccnc1 | 98.1* | 0.1 | 0 | 4.0 | 87.9* | .
CCOc1ccc(-c2nnc(NC(=O)c3ccc(OCC(C)C)c(OC)c3)o2)cc1 | 14.4 | 1 | 0.9 | 9.0 | -0.5 | 100.0*
N#Cc1ccc(OCC(=O)NCCc2ccc(S(N)(=O)=O)cc2)cc1 | 7.7 | 0.9 | 0.9 | 4.0 | 7.8 | -21.8
COc1ccc(Cl)cc1NC(=O)CSc1nnc(Cn2c(=O)sc3ccccc32)n1C | . | . | . | -6.0 | . | -4.3
COc1ccc(CNC(=O)C2CCCN2S(=O)(=O)c2ccc(S(=O)(=O)N(C)C)cc2)cc1 (stereo not drawn) | 9.3 | 0.7 | 0.9 | -7.0 | 29.5 | -4.8
O=C(NCC(c1cccnc1)N1CCN(c2ccccc2F)CC1)C1CCCCC1 (stereo not drawn) | 78.9* | 0.5 | 0.2 | 5.0 | 49.2 | 3.9
CCOC(=O)Cc1csc(NC(=O)COc2ccc3ccccc3c2)n1 | 52.7* | 0.5 | 0.5 | -2.0 | 46.9 | .
Cc1ccc(NC(=O)C2CCCN(S(=O)(=O)c3c(C)noc3C)C2)cc1F (stereo not drawn) | 28.1 | 0.8 | 0.7 | -2.0 | 18.5 | -6.3
CCCOc1ccc(N2C(=O)CC(N3CCCC(C(=O)N4CCCC4)C3)C2=O)cc1 (stereo not drawn) | -2.7 | 0.9 | 1 | -7.0 | 7.1 | -18.3
Cc1ccc(S(=O)(=O)NCCC(=O)NCc2ccccc2)cc1 | 16.4 | 1.4 | 0.8 | 9.0 | -36.5 | -1.9
COC(=O)c1cc(-c2c(C)oc3cc(OC(C)C)ccc3c2=O)c(C)o1 | 60.1* | 0.3 | 0.4 | 8.0 | 67.0* | 0.7
CCN(C(=O)CSc1ccc2c(c1)OCCO2)C1CCS(=O)(=O)C1 (stereo not drawn) | 35.6 | 1.1 | 0.6 | 3.0 | -6.1 | -6.2
